Experiments:
Settings in all cases: stereoisomer not certain
OR1F12P (Homo sapiens) = biological target: T1, OR1F12P (Homo sapiens) (UniProt Q8NHA8)
T1 sequence (whole entry): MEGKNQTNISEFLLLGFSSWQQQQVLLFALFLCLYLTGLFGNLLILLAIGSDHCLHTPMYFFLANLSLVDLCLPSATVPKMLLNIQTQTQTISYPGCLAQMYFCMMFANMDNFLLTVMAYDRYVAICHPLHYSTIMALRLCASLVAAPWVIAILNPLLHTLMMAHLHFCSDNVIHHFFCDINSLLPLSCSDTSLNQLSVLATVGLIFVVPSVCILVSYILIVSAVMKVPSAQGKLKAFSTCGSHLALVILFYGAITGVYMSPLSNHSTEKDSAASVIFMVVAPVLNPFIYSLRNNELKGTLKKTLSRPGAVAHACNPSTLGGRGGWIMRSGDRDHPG
Summary of the method: (§1)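 Assay methods differ from source to source, frequently being transient luciferase assays in mammalian cell lines. For each receptor–molecule pair, the label responsive (active) applies when the original authors judged the measured signal statistically different from baseline, and non-responsive (inactive) applies otherwise.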

OR1G1 (Homo sapiens) = biological target: T2, OR1G1 (Homo sapiens) (UniProt P47890)
T2 sequence (whole entry): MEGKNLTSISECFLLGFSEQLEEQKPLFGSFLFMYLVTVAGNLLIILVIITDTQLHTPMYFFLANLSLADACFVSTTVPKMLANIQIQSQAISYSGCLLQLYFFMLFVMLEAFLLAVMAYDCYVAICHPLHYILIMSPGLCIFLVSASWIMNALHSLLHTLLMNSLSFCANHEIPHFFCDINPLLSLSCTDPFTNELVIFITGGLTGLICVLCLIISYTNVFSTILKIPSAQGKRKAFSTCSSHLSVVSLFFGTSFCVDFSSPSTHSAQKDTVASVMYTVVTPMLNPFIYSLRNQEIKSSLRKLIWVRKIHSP
Summary of the method: as §1

OR1I1 (Homo sapiens) = biological target: T3, OR1I1 (Homo sapiens) (UniProt O60431)
T3 sequence (whole entry): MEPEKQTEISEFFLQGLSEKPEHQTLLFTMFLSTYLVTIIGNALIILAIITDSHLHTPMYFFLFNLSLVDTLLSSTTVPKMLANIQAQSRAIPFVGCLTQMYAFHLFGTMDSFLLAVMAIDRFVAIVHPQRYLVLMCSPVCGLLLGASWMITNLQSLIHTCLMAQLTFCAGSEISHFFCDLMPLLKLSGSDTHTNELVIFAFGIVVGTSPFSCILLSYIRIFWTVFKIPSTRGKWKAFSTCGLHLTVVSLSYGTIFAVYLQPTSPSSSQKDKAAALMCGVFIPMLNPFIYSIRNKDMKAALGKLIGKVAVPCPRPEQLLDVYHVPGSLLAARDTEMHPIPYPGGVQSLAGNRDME
Summary of the method: as §1

OR1J1 (Homo sapiens) = biological target: T4, OR1J1 (Homo sapiens) (UniProt Q8NGS3)
T4 sequence (whole entry): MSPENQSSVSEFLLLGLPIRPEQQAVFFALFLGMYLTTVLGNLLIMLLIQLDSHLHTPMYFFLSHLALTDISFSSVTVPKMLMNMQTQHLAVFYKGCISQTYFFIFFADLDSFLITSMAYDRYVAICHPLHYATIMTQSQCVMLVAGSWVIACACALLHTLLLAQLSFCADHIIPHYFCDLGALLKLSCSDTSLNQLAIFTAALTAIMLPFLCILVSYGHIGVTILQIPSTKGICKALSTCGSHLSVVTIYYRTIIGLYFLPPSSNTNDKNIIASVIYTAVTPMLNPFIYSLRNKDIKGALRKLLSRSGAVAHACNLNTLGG
Summary of the method: as §1

OR1J2 (Homo sapiens) = biological target: T5, OR1J2 (Homo sapiens) (UniProt Q8NGS2)
T5 sequence (whole entry): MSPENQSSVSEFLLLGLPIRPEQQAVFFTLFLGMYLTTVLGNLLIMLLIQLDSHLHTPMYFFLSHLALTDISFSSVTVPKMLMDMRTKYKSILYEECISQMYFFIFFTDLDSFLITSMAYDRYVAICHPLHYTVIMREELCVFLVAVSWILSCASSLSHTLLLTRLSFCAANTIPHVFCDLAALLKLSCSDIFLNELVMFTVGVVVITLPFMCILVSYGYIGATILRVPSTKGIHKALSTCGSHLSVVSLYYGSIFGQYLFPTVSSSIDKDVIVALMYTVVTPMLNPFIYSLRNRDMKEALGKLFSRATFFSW
Summary of the method: as §1

OR1J4 (Homo sapiens) = biological target: T6, OR1J4 (Homo sapiens) (UniProt Q8NGS1)
T6 sequence (whole entry): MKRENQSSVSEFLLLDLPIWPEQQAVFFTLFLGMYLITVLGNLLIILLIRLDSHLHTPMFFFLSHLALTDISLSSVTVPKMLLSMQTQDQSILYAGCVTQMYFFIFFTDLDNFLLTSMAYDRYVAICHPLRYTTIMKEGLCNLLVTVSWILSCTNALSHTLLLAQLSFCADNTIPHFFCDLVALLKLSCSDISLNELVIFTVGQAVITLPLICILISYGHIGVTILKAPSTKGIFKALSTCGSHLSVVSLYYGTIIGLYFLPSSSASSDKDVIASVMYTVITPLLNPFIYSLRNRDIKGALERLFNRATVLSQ
Summary of the method: as §1

OR1K1 (Homo sapiens) = biological target: T7, OR1K1 (Homo sapiens) (UniProt Q8NGR3)
T7 sequence (whole entry): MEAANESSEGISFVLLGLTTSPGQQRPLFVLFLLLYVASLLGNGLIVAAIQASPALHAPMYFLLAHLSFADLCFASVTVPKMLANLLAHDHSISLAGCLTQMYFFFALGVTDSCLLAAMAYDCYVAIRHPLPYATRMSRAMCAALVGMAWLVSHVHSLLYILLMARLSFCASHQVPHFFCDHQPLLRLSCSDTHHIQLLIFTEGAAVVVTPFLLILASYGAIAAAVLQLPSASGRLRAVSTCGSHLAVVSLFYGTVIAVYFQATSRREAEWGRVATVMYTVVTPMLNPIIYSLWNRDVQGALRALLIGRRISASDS
Summary of the method: as §1

OR1L1 (Homo sapiens) = biological target: T8, OR1L1 (Homo sapiens) (UniProt Q8NH94)
T8 sequence (whole entry): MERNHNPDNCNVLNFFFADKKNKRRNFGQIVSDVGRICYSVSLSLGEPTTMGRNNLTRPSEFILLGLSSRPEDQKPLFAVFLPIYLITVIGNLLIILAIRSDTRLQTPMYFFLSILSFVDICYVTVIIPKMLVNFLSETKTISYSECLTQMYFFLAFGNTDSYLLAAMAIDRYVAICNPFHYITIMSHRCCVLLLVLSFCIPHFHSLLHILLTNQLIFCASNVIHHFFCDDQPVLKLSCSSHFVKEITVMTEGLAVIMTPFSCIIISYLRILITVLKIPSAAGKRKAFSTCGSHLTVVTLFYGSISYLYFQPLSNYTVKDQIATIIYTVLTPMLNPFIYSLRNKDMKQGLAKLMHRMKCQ
Summary of the method: as §1

OR1L3 (Homo sapiens) = biological target: T9, OR1L3 (Homo sapiens) (UniProt Q8NH93)
T9 sequence (whole entry): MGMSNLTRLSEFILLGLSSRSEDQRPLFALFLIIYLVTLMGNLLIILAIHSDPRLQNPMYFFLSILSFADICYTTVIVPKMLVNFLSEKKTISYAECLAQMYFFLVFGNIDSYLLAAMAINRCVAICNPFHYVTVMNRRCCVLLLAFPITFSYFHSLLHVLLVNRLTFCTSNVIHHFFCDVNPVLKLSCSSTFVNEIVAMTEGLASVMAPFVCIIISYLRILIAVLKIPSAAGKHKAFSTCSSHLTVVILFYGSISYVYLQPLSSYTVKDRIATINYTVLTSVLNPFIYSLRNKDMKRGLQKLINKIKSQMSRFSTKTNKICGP
Summary of the method: as §1

OR1L4 (Homo sapiens) = biological target: T10, OR1L4 (Homo sapiens) (UniProt Q8NGR5)
T10 sequence (whole entry): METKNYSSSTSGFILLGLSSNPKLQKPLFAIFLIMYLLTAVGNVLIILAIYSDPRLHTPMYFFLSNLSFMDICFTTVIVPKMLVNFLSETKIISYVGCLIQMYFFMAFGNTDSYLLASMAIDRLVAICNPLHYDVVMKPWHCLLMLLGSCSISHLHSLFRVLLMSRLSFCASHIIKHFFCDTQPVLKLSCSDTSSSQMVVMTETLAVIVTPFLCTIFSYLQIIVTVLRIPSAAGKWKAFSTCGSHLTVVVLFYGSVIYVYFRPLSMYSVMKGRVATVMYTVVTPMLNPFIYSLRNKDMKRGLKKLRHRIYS
Summary of the method: as §1

OR1L6 (Homo sapiens) = biological target: T11, OR1L6 (Homo sapiens) (UniProt Q8NGR2)
T11 sequence (whole entry): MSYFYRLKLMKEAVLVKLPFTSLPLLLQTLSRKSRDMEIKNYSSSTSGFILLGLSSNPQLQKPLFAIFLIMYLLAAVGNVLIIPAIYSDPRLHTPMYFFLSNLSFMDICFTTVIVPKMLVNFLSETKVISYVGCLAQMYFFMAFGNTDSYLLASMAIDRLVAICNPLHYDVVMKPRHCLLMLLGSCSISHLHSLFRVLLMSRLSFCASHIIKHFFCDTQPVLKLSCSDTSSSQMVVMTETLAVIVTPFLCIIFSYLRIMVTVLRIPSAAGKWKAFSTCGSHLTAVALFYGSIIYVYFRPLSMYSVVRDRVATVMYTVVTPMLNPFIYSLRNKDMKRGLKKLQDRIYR
Summary of the method: as §1

OR1L8 (Homo sapiens) = biological target: T12, OR1L8 (Homo sapiens) (UniProt Q8NGR8)
T12 sequence (whole entry): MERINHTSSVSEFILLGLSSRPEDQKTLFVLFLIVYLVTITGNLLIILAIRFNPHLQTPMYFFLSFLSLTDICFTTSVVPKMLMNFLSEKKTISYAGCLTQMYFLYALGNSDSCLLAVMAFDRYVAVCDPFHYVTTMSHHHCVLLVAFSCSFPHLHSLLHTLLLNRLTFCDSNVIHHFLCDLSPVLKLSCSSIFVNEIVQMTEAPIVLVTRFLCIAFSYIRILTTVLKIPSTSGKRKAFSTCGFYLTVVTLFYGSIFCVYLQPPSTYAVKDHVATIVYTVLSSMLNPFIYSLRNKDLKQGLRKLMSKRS
Summary of the method: as §1

OR1M1 (Homo sapiens) = biological target: T13, OR1M1 (Homo sapiens) (UniProt Q8NGA1)
T13 sequence (whole entry): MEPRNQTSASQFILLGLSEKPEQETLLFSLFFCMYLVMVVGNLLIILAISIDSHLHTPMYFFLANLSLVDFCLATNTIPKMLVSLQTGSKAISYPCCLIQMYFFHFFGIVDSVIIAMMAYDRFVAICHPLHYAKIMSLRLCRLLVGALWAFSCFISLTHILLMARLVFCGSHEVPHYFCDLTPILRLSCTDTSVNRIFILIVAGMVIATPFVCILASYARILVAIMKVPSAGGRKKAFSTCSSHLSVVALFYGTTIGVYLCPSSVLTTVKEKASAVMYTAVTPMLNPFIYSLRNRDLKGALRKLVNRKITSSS
Summary of the method: as §1

OR1N1 (Homo sapiens) = biological target: T14, OR1N1 (Homo sapiens) (UniProt Q8NGS0)
T14 sequence (whole entry): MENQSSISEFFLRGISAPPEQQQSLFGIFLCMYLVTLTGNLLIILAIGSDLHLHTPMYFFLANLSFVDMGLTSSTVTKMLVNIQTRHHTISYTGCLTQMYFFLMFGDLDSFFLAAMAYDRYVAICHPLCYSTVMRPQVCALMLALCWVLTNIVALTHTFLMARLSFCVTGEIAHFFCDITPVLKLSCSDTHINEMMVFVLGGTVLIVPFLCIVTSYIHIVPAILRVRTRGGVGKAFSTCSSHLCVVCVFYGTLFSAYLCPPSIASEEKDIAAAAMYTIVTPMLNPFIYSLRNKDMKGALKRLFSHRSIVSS
Summary of the method: as §1

Measured: odorant receptor agonist call

CCC(S)C(C)CO (stereo not drawn)
inactive: OR1F12P (Homo sapiens) | OR1G1 (Homo sapiens) | OR1I1 (Homo sapiens) | OR1J1 (Homo sapiens) | OR1J2 (Homo sapiens) | OR1J4 (Homo sapiens) | OR1K1 (Homo sapiens) | OR1L1 (Homo sapiens) | OR1L3 (Homo sapiens) | OR1L4 (Homo sapiens) | OR1L6 (Homo sapiens) | OR1L8 (Homo sapiens) | OR1M1 (Homo sapiens) | OR1N1 (Homo sapiens)

CC(CO)CS (stereo not drawn)
inactive: OR1F12P (Homo sapiens) | OR1G1 (Homo sapiens) | OR1I1 (Homo sapiens) | OR1J1 (Homo sapiens) | OR1J2 (Homo sapiens) | OR1J4 (Homo sapiens) | OR1K1 (Homo sapiens) | OR1L1 (Homo sapiens) | OR1L3 (Homo sapiens) | OR1L4 (Homo sapiens) | OR1L6 (Homo sapiens) | OR1L8 (Homo sapiens) | OR1M1 (Homo sapiens) | OR1N1 (Homo sapiens)
